Results: ChEMBL document CHEMBL1140904, “Synthesis and analysis of novel glycerolipids for the treatment of metabolic syndrome” (J Med Chem, 2009)

Columns and labels:
[1] = system: Rattus norvegicus; test: Decrease in plasma triacylglycerol level in po dosed Wistar rat after 6 days; format: functional, organism-based
In short: (§1)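 Male Wistar rats (170-210 g), housed in pairs with chow and water, were gavaged once daily for 6 days with test lipid in 0.5% (w/v) carboxymethylcellulose at 85 or 250 µmol TTA-equivalent per animal. Controls received palmitic acid in CMC. Plasma triacylglycerol and cholesterol were measured with an enzymatic kit, and liver levels were also determined. Values are mean ± SD, n=5 rats.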

[2] = system: Rattus norvegicus; test: Effect on fatty acid composition in Wistar rat assessed as change in plasma LCPUFA, n-6 level at 85 uM, po after 6 days; format: functional
[3] = system: Rattus norvegicus; test: Plasma concentration in Wistar rat at 85 uM, po after 6 days; format: ADME, organism-based; conditions: in vivo, 144 h
[4] = system: Rattus norvegicus; test: Effect on fatty acid composition in Wistar rat assessed as change in plasma saturated fatty acid level at 250 uM, po after 6 days; format: functional
[5] = system: Rattus norvegicus; test: Effect on fatty acid composition in Wistar rat assessed as change in plasma LCn-6/18:2 level at 85 uM, po after 6 days; format: functional
[6] = system: Rattus norvegicus; test: Effect on fatty acid composition in Wistar rat assessed as change in liver LCPUFA, n-6 level at 250 uM, po after 6 days; format: functional
In short: (§2)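 Male Wistar rats were gavaged once daily for 6 days with compound in 0.5% CMC at 85 or 250 µmol TTA-equivalent per animal. Controls received palmitic acid. Liver was homogenized in 0.25 M sucrose/10 mM HEPES pH 7.4/1 mM EDTA at 0-4 °C. Lipids were extracted with chloroform:methanol 2:1 and spiked with 21:0 internal standard. Fatty acids were BF3-methanol transesterified and quantified as wt%. Values are mean ± SD, n=5.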

[7] = system: Rattus norvegicus; test: Effect on fatty acid composition in Wistar rat assessed as change in plasma MUFA level at 250 uM, po after 6 days; format: functional
[8] = system: Rattus norvegicus; test: Increase in [1-14C]palmitoyl-CoA oxidation in po dosed Wistar rat liver homogenate after 6 days; format: functional, organism-based
In short: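 Rats were dosed by gastric intubation for 6 days with 85 or 250 µmol TTA-equivalent in 0.5% CMC, with palmitic acid controls. Liver was homogenized in 0.25 M sucrose, 10 mM HEPES pH 7.4, 1 mM EDTA at 0-4 °C. Palmitoyl-CoA oxidation was read as acid-soluble products from [1-14C]-palmitoyl-CoA in the postnuclear fraction. Mean ± SD, n=5.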

[9] = system: Rattus norvegicus; test: Effect on fatty acid composition in Wistar rat assessed as change in plasma 18;2, n-6 level at 85 uM, po after 6 days; format: functional
[10] = system: Rattus norvegicus; test: Effect on fatty acid composition in Wistar rat assessed as change in liver MUFA level at 85 uM, po after 6 days; format: functional; in short: as §2
[11] = system: Rattus norvegicus; test: Effect on fatty acid composition in Wistar rat assessed as change in plasma LCPUFA, n-6 level at 250 uM, po after 6 days; format: functional
[12] = system: Rattus norvegicus; test: Induction of PPAR-alpha-regulated HMG-CoA synthase activity in po dosed Wistar rat after 6 days; format: functional, organism-based
In short: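 Wistar rats were gavaged daily for 6 days at 85 or 250 µmol TTA-equivalent in 0.5% CMC, with palmitic acid controls. HMG-CoA synthase activity was assayed in the liver postnuclear fraction by the Clinkenbeard method. Mean ± SD, 5 rats/group.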

[13] = system: Rattus norvegicus; test: Effect on fatty acid composition in Wistar rat assessed as change in liver 18;2, n-6 level at 85 uM, po after 6 days; format: functional; in short: as §2
[14] = system: Rattus norvegicus; test: Effect on fatty acid composition in Wistar rat assessed as change in plasma LCn-6/18:2 level at 250 uM, po after 6 days; format: functional
[15] = system: Rattus norvegicus; test: Effect on fatty acid composition in Wistar rat assessed as change in plasma saturated fatty acid level at 85 uM, po after 6 days; format: functional
[16] = system: Liver; test: Drug level in Wistar rat liver at 250 uM, po after 6 days; format: ADME, organism-based; conditions: in vivo, 144 h; in short: as §2
[17] = system: Rattus norvegicus; test: Effect on fatty acid composition in Wistar rat assessed as change in liver LCn-6/18:2 level at 85 uM, po after 6 days; format: functional; in short: as §2
[18] = system: Rattus norvegicus; test: Induction of PPAR-alpha-regulated fatty acyl-CoA oxidase activity in po dosed Wistar rat after 6 days; format: functional, organism-based
In short: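 Rats were dosed by gastric intubation for 6 days at 85 or 250 µmol TTA-equivalent in 0.5% CMC, with palmitic acid controls. Fatty acyl-CoA oxidase was measured in the liver postnuclear fraction by a coupled assay, following H2O2 production as the rise in dichlorofluorescein absorbance with palmitoyl-CoA. Mean ± SD, n=5.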

[19] = system: Rattus norvegicus; test: Effect on fatty acid composition in Wistar rat assessed as change in plasma PUFA level at 85 uM, po after 6 days; format: functional
[20] = system: Rattus norvegicus; test: Decrease in plasma cholesterol level in po dosed Wistar rat after 6 days; format: functional, organism-based; in short: as §1
[21] = system: Rattus norvegicus; test: Effect on fatty acid composition in Wistar rat assessed as change in plasma 18;2, n-6 level at 250 uM, po after 6 days; format: functional
[22] = system: Rattus norvegicus; test: Effect on fatty acid composition in Wistar rat assessed as change in liver PUFA level at 85 uM, po after 6 days; format: functional; in short: as §2
[23] = system: Rattus norvegicus; test: Plasma concentration in Wistar rat at 250 uM, po after 6 days; format: ADME, organism-based; conditions: in vivo, 144 h
[24] = system: Rattus norvegicus; test: Effect on fatty acid composition in Wistar rat assessed as change in liver saturated fatty acid level at 250 uM, po after 6 days; format: functional; in short: as §2
[25] = system: Rattus norvegicus; test: Effect on fatty acid composition in Wistar rat assessed as change in plasma PUFA level at 250 uM, po after 6 days; format: functional
[26] = system: Liver; test: Drug level in Wistar rat liver at 85 uM, po after 6 days; format: ADME, organism-based; conditions: in vivo, 144 h; in short: as §2
[27] = system: Rattus norvegicus; test: Effect on fatty acid composition in Wistar rat assessed as change in liver saturated fatty acid level at 85 uM, po after 6 days; format: functional; in short: as §2
[28] = system: Rattus norvegicus; test: Effect on fatty acid composition in Wistar rat assessed as change in liver LCn-6/18:2 level at 250 uM, po after 6 days; format: functional; in short: as §2
[29] = system: Rattus norvegicus; test: Induction of PPAR-alpha-regulated CPT2 activity in po dosed Wistar rat after 6 days; format: functional, organism-based
In short: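 Wistar rats were dosed orally for 6 days (85 or 250 µmol TTA-equivalent in 0.5% CMC; palmitic acid controls). CPT-II activity was measured in the liver mitochondrial fraction, prepared from sucrose/HEPES pH 7.4/EDTA homogenate at 0-4 °C. Means ± SD from 5 rats per group.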

[30] = system: Rattus norvegicus; test: Effect on fatty acid composition in Wistar rat assessed as change in liver MUFA level at 250 uM, po after 6 days; format: functional; in short: as §2
[31] = system: Rattus norvegicus; test: Effect on fatty acid composition in Wistar rat assessed as change in plasma MUFA level at 85 uM, po after 6 days; format: functional
[32] = system: Rattus norvegicus; test: Effect on fatty acid composition in Wistar rat assessed as change in liver PUFA level at 250 uM, po after 6 days; format: functional; in short: as §2
[33] = system: Rattus norvegicus; test: Effect on fatty acid composition in Wistar rat assessed as change in liver 18;2, n-6 level at 250 uM, po after 6 days; format: functional; in short: as §2
[34] = system: Rattus norvegicus; test: Effect on fatty acid composition in Wistar rat assessed as change in liver LCPUFA, n-6 level at 85 uM, po after 6 days; format: functional; in short: as §2

CCCCCCCCCCCCCCSCC(=O)O [TETRADECYLTHIOACETIC ACID]
Activity [1]: Dose-dependent effect | Activity [2]: 18.75% | Drug uptake [3]: 0.32% | Activity [4]: 35% | Activity [5]: 1.03% | Activity [6]: 27.66% | Activity [7]: 21.32% | Activity [8]: Dose-dependent effect | Activity [9]: 18.46% | Activity [10]: 17.35% | Activity [11]: 20.82% | Activity [12]: Dose-dependent effect | Activity [13]: 11.15% | Activity [14]: 1.06% | Activity [15]: 36.02% | Drug uptake [16]: 2.03% | Activity [17]: 2.34% | Activity [18]: Dose-dependent effect | Activity [19]: 2.47% | Activity [20]: Dose-dependent effect | Activity [21]: 19.68% | Activity [22]: 5.44% | Drug uptake [23]: 1.6% | Activity [24]: 38.71% | Activity [25]: 2.24% | Drug uptake [26]: 0.36% | Activity [27]: 39.67% | Activity [28]: 2.56 dimensionless ratio | Activity [29]: Dose-dependent effect | Activity [30]: 16.86% | Activity [31]: 23.49% | Activity [32]: 4.94% | Activity [33]: 11.02% | Activity [34]: 25.7%
